A selection follows.
Apaf1 activ – activators of human Apaf-1 apoptosome, primary screen, biochemical, DEVD-Rh110 fluorescence, uHTS; 330,000 compounds, 0.31% hits; Apaf-1 apoptosome caspase-3 activation; active compounds read low; activity change, negative = activation, % at 20 µM; Apoptotic protease-activating factor 1 (Homo sapiens), O14727;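 active means activity change at or below -40% at 20 µM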
Target sequence (O14727 whole entry, looked up): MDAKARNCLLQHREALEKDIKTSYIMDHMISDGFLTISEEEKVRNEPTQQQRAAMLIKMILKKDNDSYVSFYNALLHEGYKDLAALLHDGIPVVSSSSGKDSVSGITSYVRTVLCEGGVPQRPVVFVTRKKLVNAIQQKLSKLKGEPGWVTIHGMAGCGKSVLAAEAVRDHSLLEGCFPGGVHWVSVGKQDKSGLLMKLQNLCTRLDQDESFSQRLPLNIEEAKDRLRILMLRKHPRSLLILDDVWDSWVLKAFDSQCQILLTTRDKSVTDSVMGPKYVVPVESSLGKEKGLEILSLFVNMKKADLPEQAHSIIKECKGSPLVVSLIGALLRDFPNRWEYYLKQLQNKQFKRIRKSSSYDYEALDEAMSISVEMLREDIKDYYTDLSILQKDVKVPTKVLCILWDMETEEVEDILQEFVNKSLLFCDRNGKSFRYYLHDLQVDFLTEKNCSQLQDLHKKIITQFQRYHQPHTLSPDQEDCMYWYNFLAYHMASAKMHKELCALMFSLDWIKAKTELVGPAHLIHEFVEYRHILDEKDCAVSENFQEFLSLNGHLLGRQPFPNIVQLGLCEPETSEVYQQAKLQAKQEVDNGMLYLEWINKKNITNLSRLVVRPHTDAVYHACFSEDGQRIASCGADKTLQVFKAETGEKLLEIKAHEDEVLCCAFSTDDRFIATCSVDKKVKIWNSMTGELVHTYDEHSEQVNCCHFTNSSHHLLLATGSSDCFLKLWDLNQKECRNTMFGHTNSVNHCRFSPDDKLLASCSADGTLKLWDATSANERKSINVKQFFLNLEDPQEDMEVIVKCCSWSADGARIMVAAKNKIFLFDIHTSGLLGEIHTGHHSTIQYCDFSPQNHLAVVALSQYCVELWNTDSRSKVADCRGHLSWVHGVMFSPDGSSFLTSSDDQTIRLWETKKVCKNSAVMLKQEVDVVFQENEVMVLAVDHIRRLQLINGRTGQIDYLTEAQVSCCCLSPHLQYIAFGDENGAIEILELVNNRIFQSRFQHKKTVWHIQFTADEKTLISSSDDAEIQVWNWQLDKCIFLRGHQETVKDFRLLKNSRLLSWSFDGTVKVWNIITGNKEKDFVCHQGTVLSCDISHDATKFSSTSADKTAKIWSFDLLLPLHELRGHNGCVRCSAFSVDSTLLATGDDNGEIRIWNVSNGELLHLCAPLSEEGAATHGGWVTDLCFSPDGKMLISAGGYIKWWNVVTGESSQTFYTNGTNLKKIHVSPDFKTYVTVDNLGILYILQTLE
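Assay system – biochemical Apaf-1 apoptosome reconstitution · Medium – 20 mM HEPES buffer, pH 7.5, containing CHAPS and BSA · Incubation – 30 min preincubation, 50 min reaction, room temperature · Measured by – Caspase-3-released Rh110 fluorescence, 540 nm emission, 480 nm excitation · Read-out – Caspase-3 cleavage activity downstream of Apaf-1 activation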
Rh110 act interf – Rh110 fluorescence interference by putative Apaf-1 activators, confirmation, artefact control for Apaf-1 activator project, biochemical, 20 µM | 980 tested, under 10 active | shares compounds with Apaf1 activ | quenched caspase reaction, Ex480/Em540 | fluorescence interference (activity change), % at 20 µM, hits read low;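 active means mean activity change at or below -40% when tested at 20 µM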
Apaf-1 act conf2 – Apaf-1 activators, single-dose retest, confirmation, biochemical, fluorescence, DEVD-Rh110, 20 µM; shares compounds with Apaf1 activ; reconstituted apoptosome caspase-3 activity; active compounds read low; activity change, negative = activation, % at 20 µM; 980 compounds, 5% hits; AID 504617, 2011;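 active means mean activity change at or below -40%, meaning activation of 40% or more, at 20 µM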
Active calls of the source: *; / = no result shown; + = active, no number.

SMILES	Apaf1 activ	Rh110 act interf	Apaf-1 act conf2
CCCCCCCCCCCCCCCC[N+](C)(C)CCN(Cc1ccc(OC)cc1)c1ncccn1	97.5	/	/
CCCCCCCNC(=O)C1(CC2CC(c3cccc(Br)c3)=NO2)CCNCC1 (configuration not stated)	46.2	/	/
C=CCn1c(COc2cccc(C)c2)nnc1SC(C)C(=O)NC1CC1 (configuration not stated)	41.2	/	/
CN1CCc2nc(SCc3ccc(Cl)cc3)c(C#N)c(-c3cccs3)c2C1	83.1	/	/
COc1ccc(C2CC(c3ccc(OC)cc3)n3nc(NC(=O)c4ccco4)nc3N2)cc1 (configuration not stated)	-329.7*	-8.5	15.3
CCCCCCSc1ccc(-c2nc3cc(C)ccn3c2NC2CCCCC2)cc1	46.6	/	/
Cc1[nH][nH]c(=O)c1C(c1c(C)[nH][nH]c1=O)c1cn(Cc2cccc3ccccc23)c2ccccc12	94.8	/	/
CNC(=O)NCC12CC3CC(CC(C3)C1)C2	-293.1*	9.6	10.2
Cc1ccc(Oc2nc(CN3CCOCC3)nc3sc4c(c23)CCC(C)C4)cc1 (configuration not stated)	40.5	/	/
C#CCOCCOCCOCCNc1nc(N2CCN(C(=O)[C@H](CCCCN)n3cc(CCCC)nn3)CC2)nc(N2CCN(C(=O)[C@H](CCCCN)n3cc(CCCC)nn3)CC2)n1	49.6	/	/
CC(=O)C(C(C)=O)C1(O)C(=O)c2ccccc2C1=O	86.0	/	/
Cc1[nH]c2ccccc2c1C(C#N)(C#N)C1C(=O)c2ccccc2C1=O	72.5	/	/
CCN1/C(=C/C=C/c2oc3ccc4ccccc4c3[n+]2CC)Oc2ccc3ccccc3c21	76.3	/	/
COCCNC(=O)c1c[nH]c2ccc(S(=O)(=O)N(C)c3ccc(C)c(C)c3)cc2c1=O	-68.0*	18.8	19.0
CCOC(=O)N1CCc2c(sc3c2C(=O)NC(c2ccccc2)N3)C1 (configuration not stated)	81.1	/	/
C#CCOCCOCCOCCNc1nc(N2CCN(C(=O)CCCCCCCCCCNC(=O)Cn3cc(C[C@@H](C)O)nn3)CC2)nc(N2CCN(C(=O)CCCCCCCCCCNC(=O)[C@@H](CCC(=O)O)n3cc(CCCCCN)nn3)CC2)n1	51.9	/	/
Cc1ccc(-c2cc(C(=O)NCCCN3CCOCC3)c3ccc(Cl)c(C)c3n2)cc1	55.5	/	/
Cc1ccc(C)c(S(=O)(=O)NCc2ccc(C(=O)N3CCOCC3)cc2)c1	-47.2*	7.9	11.2
O=C(Nc1ccccc1O)c1ccc2c(c1)C(=O)N(Cc1ccco1)C2=O	-93.2*	-8.7	5.4
COCc1ccc(C(=O)N2CCCC(Nc3ccc(C(C)C)cc3)C2)o1 (configuration not stated)	-107.3*	-3.5	10.1
Cc1ccc(-c2csc(NC(=O)C3=NN(C4CCS(=O)(=O)C4)C(=O)CC3)n2)cc1 (configuration not stated)	-58.0*	7.7	-20.5
CNC[C@@H]1Oc2ccc(NC(=O)Nc3cccc4ccccc34)cc2C(=O)N([C@@H](C)CO)C[C@@H]1C	57.2	/	/
COC(=O)C1=C(C)N(Cc2ccccc2)C(=NCc2cc(OC)c(OC)c(OC)c2)N[C@H]1c1ccc(Br)cc1	54.5	/	/
COCCNC(=O)c1c(N)n(CCC2=CCCCC2)c2nc3ccccc3nc12	63.3	/	/
NC(=O)c1ccc(N=C2C(=O)Nc3ccc([N+](=O)[O-])cc32)cc1	55.8	/	/
SMILES	Apaf1 activ	Rh110 act interf	Apaf-1 act conf2
O=C(NCCCn1ccnc1)c1noc2c1CCc1ccccc1-2	47.2	/	/
CCCCNc1cc(NC(C)=O)cc2cc(OC)c(OC)cc12	61.8	/	/
CC(C)(C)C(=O)[C@@H]1[C@@H]2C(=O)N(C3CCCCC3)C(=O)[C@@H]2[C@H]2c3ccccc3C=CN12	63.7	/	/
O=C(COc1ccccc1[N+](=O)[O-])N/N=C/c1ccncc1	-53.1*	8.8	14.8
Cc1cccc(NC(=O)NCc2ccc3c(c2)cc(C)n3C)c1	54.0	/	/
O=C1/C(=C/Nc2ccc3c(c2)OCO3)CCc2ccccc21	45.0	/	/
O=C(Nc1ccc2c(c1)OCO2)C1CCCCN1S(=O)(=O)c1ccccc1 (configuration not stated)	-95.0*	16.1	17.5
Oc1ccc(Cl)cc1CNc1cccc2cccnc12	91.3	/	/
O=C(COC(=O)Cc1ccsc1)Nc1ccc(F)cc1Cl	-52.1*	-7.2	9.8
O=c1[nH]c(CN2CCc3ccccc3C2)nc2ccccc12	64.7	/	/
COc1ccc(S(=O)(=O)N2CCCCCC2)cc1C(=O)N(C)CCOc1ccccc1	54.8	/	/
COCCNC(=O)c1c(N)n(-c2ccccc2)c2nc3ccccc3nc12	81.3	/	/
O=C(CCn1c2c(c3ccccc31)CCCC2)NNC(=O)c1ccc(Cl)c([N+](=O)[O-])c1	88.6	/	/
C#CCOCCOCCOCCNc1nc(N2CCN(C(=O)C([C@@H](C)O)n3cc([C@@H](N)CCCCN)nn3)CC2)nc(N2CCN(C(=O)[C@H](CO)n3cc([C@@H](N)C(C)C)nn3)CC2)n1 (some centres not stated)	52.5	/	/
COc1ccc(OC)c(NC(=S)N2CCN(C/C=C/c3ccccc3)CC2)c1	-300.0*	9.5	12.9
c1ccc(-c2sc3ccccc3c2-c2ccc(OCCN3CCCCC3)cc2)cc1	52.5	/	/
CC/C(=N/Nc1cccc(C)c1)c1cnnc(SC)n1	63.2	/	/
CCC(CC)c1nnc(NC(=O)CN2C(=O)c3ccccc3C2=O)s1	86.8	/	/
O=C1C(NS(=O)(=O)c2cccs2)=C(N2CCN(c3ccccc3)CC2)C(=O)c2ccccc21	41.2	/	/
O=C1Nc2ccccc2N2CCCC12 (configuration not stated)	77.6	/	/
CN1CCN(CCCN2c3ccccc3Sc3ccc(Cl)cc32)CC1	53.9	/	/
CS(=O)c1nc(-c2ccc(Br)cc2)cc(-c2ccccc2)c1C#N (configuration not stated)	55.4	/	/
COc1ccc(CN2CCC(C(=O)Nc3ccc(Oc4cccnc4)cc3)CC2)cc1	58.4	/	/
COC(=O)NCc1ccc(Cl)c(Cl)c1	-70.7*	-2.7	-2.5
COc1ccccc1C(=O)Nc1ccc(Oc2nnc(-c3ccc(C)cc3)c3ccccc23)cc1	40.1	/	/
SMILES	Apaf1 activ	Rh110 act interf	Apaf-1 act conf2
CSc1ccccc1NC(=O)c1cc(-c2ccc3c(c2)OCO3)on1	-196.6*	9.9	7.7
CCOc1ccc2nc(N(CCN(C)C)C(=O)c3ccc4c(c3)CCCC4)sc2c1	54.7	/	/
N/C(=N\OC(=O)c1ccc(Cl)c([N+](=O)[O-])c1)c1ccccc1	-57.3*	7.3	13.9
CCOc1nc2cnccc2n(CC(=O)Nc2ccccc2F)c1=O	-49.0*	-0.7	7.1
O=C(Nc1ccc2ccccc2n1)Nc1cccs1	-58.3*	-1.4	13.7
CCCN(CC(=O)Nc1ccccc1C)C(=O)C1CCN(c2ncnc3sc(C)c(C)c23)CC1	48.5	/	/
COC(=O)C1=C(C)N(Cc2ccccc2)C(=NCCc2c[nH]c3ccccc23)N[C@H]1c1ccccc1	69.2	/	/
Cc1ccc(N(C)S(=O)(=O)c2cccc(C(=O)Nc3ccc(C)cn3)c2)cc1	44.7	/	/
COCCNC(=O)CN1C(=O)NC2(CCOc3ccccc32)C1=O (configuration not stated)	45.7	/	/
CCOC(=O)N1CCC(NC(=O)CN2C(=O)CSc3ncccc32)CC1	62.8	/	/
Cc1ccsc1C(=O)OCC(=O)Nc1c(C)n(C)n(-c2ccccc2)c1=O	-77.2*	3.5	9.2
COc1cccc(C(c2c(C)[nH]n(-c3ccccc3)c2=O)c2c(C)[nH]n(-c3ccccc3)c2=O)c1OC	96.8	/	/
